INS-1E rescue – INS-1E beta cell protection from cytokine death; INS-1E cytokine-induced death, ATP luminescence, 48 h; normalised: neutral wells 0, positive control 100; protection from cytokine-induced ATP loss, % at 10 µM; 20,000 tested, 0.1% active; AID 488910;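 active = mean replicate protection from cytokine-induced ATP loss at least 50% and at least 75% of replicates each reaching 50%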
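Assay system: INS-1E rat insulinoma cells. Amount: 8000 cells per well. Medium: phenol-red-free RPMI with 5% fetal bovine serum. Reagent: IL-1β, TNF-α and IFN-γ cytokine mix. Doses: one compound concentration, pin transfer. Schedule: 48 h co-treatment, 10 min post-lysis read. Detection: CellTiter-Glo luminescence measuring cellular ATP.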
T cruzi HTS – blocks T. cruzi growth inside host cells; intracellular Trypanosoma cruzi in host cells, plate reader; activity score (inhibition), % at 5.01 µM; AID 651903; 22,000 tested, 4.9% active; in the data active = activity score above about 55%;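 also: parasites and compound incubated about four days before reading; 0% = median of neutral control wells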
A1 apoptosis 2 – blocks A1, raising caspase activity; AID 2465; 24,000 tested, under 10 active; caspase activation, % (no concentration beside the values); MEF A1-2A-BIM cells, caspase-Glo luminescence, 3 h; percent of clofoctol response, DMSO zero; in the data active = caspase activation above about 5.9%
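Test system – A1-2A-BIM-expressing MEF cells · Input – 2500 cells/well · Medium – RPMI-1640 growth medium with 10% FBS · Compound dosing – 50 nL pinned compound · Timing – 3 h compound exposure at 37 °C · Technique – Caspase-Glo luminescence (DEVD substrate) · Evaluation – Caspase-3/7 activity from luminescence increase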
Numbers without * were called inactive; · = no result given. This excerpt belongs to a sample that is enriched for hits.

SMILES	INS-1E rescue	T cruzi HTS	A1 apoptosis 2
CCCC[C@H]1OB(O)C[C@H]2C1=C(COc1ccccc1)Cn1c(=O)n(-c3ccccc3)c(=O)n12	·	·	0
C[C@@H]1CN([C@@H](C)CO)C(=O)c2cc(NC(=O)Cc3cn(C)c4ccccc34)ccc2O[C@H]1CN(C)Cc1ccc(C(F)(F)F)cc1	-24	82*	-2
C[C@H](CO)N1C[C@H](C)[C@@H](CN(C)Cc2ccc(C(F)(F)F)cc2)Oc2c(NC(=O)c3ccncc3)cccc2C1=O	-15	83*	0
C[C@@H]1CN([C@H](C)CO)C(=O)c2cccc(NC(=O)Nc3ccc(C(F)(F)F)cc3)c2O[C@@H]1CN(C)CC1CCCCC1	-29	14	·
C[C@@H]1CN([C@@H](C)CO)C(=O)Cc2cc(NS(=O)(=O)c3ccc(Cl)cc3)ccc2O[C@@H]1CN(C)S(=O)(=O)c1ccccc1	10	47	1
COc1ccc(S(=O)(=O)Nc2ccc3c(c2)CC(=O)N([C@@H](C)CO)C[C@@H](C)[C@@H](CN(C)S(=O)(=O)c2ccc(C)cc2)O3)cc1	7	63*	·
C[C@@H]1CN([C@H](C)CO)C(=O)c2cc(NS(=O)(=O)c3ccccc3)ccc2O[C@@H](C)CCCCO[C@@H]1CN(C)Cc1ccc(C(=O)O)cc1	·	·	0
O=C(N/N=C/c1cccc(Br)c1)c1ccccc1O	-15	-14	-3
C[C@@H]1CN([C@H](C)CO)C(=O)c2cccc(N(C)C)c2O[C@@H]1CN(C)Cc1ccc(C(=O)Nc2ccccc2N)cc1	8	28	·
COC(=O)CCCCCCC(=O)N/N=C/c1ccc(O)c2ccccc12	18	-2	0
C[C@@H]1CN([C@@H](C)CO)C(=O)c2cccc(NS(=O)(=O)c3ccc(Cl)cc3)c2O[C@@H]1CN(C)C(=O)Nc1ccc(C(F)(F)F)cc1	-91	83*	0
COc1ccccc1CN1C(=O)c2ccccc2[C@@]2(Cc3ccccc3N(CCCN(C)C)C2=O)[C@@H]1c1ccc(CO)cc1	·	·	-1
C[C@H]1CN([C@@H](C)CO)C(=O)Cc2cc(NC(=O)Cc3cn(C)c4ccccc34)ccc2O[C@H]1CN(C)Cc1ccc(Cl)c(Cl)c1	-1	60*	0
O=C(NO)c1cccc(C(=O)N/N=C/c2ccc(OCCO)cc2)c1	3	-11	·
COc1ccc(S(=O)(=O)Nc2ccc3c(c2)CC(=O)N([C@H](C)CO)C[C@H](C)[C@H](CN(C)S(=O)(=O)c2ccc(C)cc2)O3)cc1	-2	21	-1
C[C@@H]1CN([C@H](C)CO)C(=O)Cc2cc(NS(=O)(=O)c3ccc(F)cc3)ccc2O[C@H]1CN(C)Cc1ccc(Cl)c(Cl)c1	-25	77*	·
COc1ccc(S(=O)(=O)Nc2ccc3c(c2)CC(=O)N([C@H](C)CO)C[C@@H](C)[C@@H](CN(C)Cc2ccc(-c4ccccc4)cc2)O3)cc1	-16	72*	1
O=C(C1=C[C@H](c2ccc3c(c2)Cc2ccccc2-3)C[C@H](OCc2ccc(CO)cc2)O1)N1CCCCC1	·	·	1
CC(C)=CCC[C@@H](C)C/C=N/NC(=O)CCCCCCC(=O)Nc1ccccc1O	4	0	0
C[C@@H]1CN([C@@H](C)CO)C(=O)c2cccc(NC(=O)Nc3ccc(C(F)(F)F)cc3)c2O[C@H]1CN(C)CC1CC1	-35	10	0
C[C@H](CO)N1C[C@H](C)[C@H](CN(C)S(=O)(=O)c2ccccc2)Oc2ncc(C#CC(C)(C)O)cc2C1=O	·	-4	-1
C[C@H](CO)N1C[C@H](C)[C@@H](CN(C)Cc2ccc(C(F)(F)F)cc2)OCCCC[C@H](C)Oc2ccc(NS(=O)(=O)c3ccc(F)cc3)cc2C1=O	·	·	2
C[C@@H]1CN([C@@H](C)CO)C(=O)Cc2cc(NS(=O)(=O)c3ccc(F)cc3)ccc2O[C@H]1CN(C)Cc1ccccc1	·	·	0
C#CCOc1ccc(/C=N/NC(=O)c2cccc(C(=O)NO)c2)cc1	-7	-4	-8
COc1ccc(CN(C)C[C@@H]2Oc3ccc(NS(=O)(=O)c4ccc(F)cc4)cc3CC(=O)N([C@H](C)CO)C[C@H]2C)cc1	-2	41	·
SMILES	INS-1E rescue	T cruzi HTS	A1 apoptosis 2
Cc1noc(C)c1S(=O)(=O)N(C)C[C@H]1OCCCC[C@@H](C)Oc2ccc(NC(=O)NC3CCCCC3)cc2C(=O)N([C@H](C)CO)C[C@@H]1C	5	8	·
COc1ccc(NC(=O)Nc2ccc3c(c2)CC(=O)N([C@H](C)CO)C[C@H](C)[C@H](CN(C)Cc2ccc(-c4ccccc4)cc2)O3)cc1	-36	15	0
COc1ccc(NC(=O)Nc2ccc3c(c2)C(=O)N([C@@H](C)CO)C[C@@H](C)[C@@H](CN(C)CC2CCCCC2)OCCCC[C@H](C)O3)cc1	·	·	1
CC(C)(C)OC(=O)Nc1cccc(/C=N/NC(=O)c2ccccn2)c1	1	13	·
O=C(CCCCCCC(=O)Nc1ccccc1O)N/N=C/c1cc(Br)ccc1O	-11	35	-2
C[C@@H]1CN([C@@H](C)CO)C(=O)Cc2cc(NC(=O)Nc3ccc(C(F)(F)F)cc3)ccc2O[C@H]1CN(C)Cc1ccc(-c2ccccc2)cc1	·	·	0
COc1ccc(S(=O)(=O)Nc2ccc3c(c2)CC(=O)N([C@H](C)CO)C[C@@H](C)[C@@H](CN(C)S(=O)(=O)c2ccc(OC)cc2)O3)cc1	8	67*	0
O=C(N/N=C/c1cccc(O)c1O)c1ccccn1	-55	29	·
C[C@H]1CN([C@@H](C)CO)C(=O)c2cccc(NC(=O)c3nc4ccccc4s3)c2O[C@@H]1CN(C)Cc1ccc(-c2ccccc2)cc1	-18	73*	-1
C[C@H](CO)N1C[C@H](C)[C@@H](CN(C)Cc2ccc(Cl)c(Cl)c2)Oc2c(NC(=O)c3ccncc3)cccc2C1=O	-14	78*	1
C[C@@H]1CN([C@H](C)CO)C(=O)Cc2cc(NS(=O)(=O)c3ccc(Cl)cc3)ccc2O[C@@H]1CN(C)Cc1ccc(C(F)(F)F)cc1	-19	54	0
C[C@@H]1CN([C@H](C)CO)C(=O)Cc2cc(NC(=O)Nc3ccc(C(F)(F)F)cc3)ccc2O[C@@H]1CN(C)Cc1ccc(-c2ccccc2)cc1	-15	76*	·
C[C@H](CO)N1C[C@H](C)[C@@H](CN(C)C(=O)Nc2ccc(C(F)(F)F)cc2)OCCCC[C@H](C)Oc2ccc(NS(=O)(=O)c3ccc(Cl)cc3)cc2C1=O	·	·	-2
C[C@H]1CN([C@@H](C)CO)C(=O)c2cccc(NC(=O)CCCCCC(=O)Nc3ccccc3N)c2O[C@@H]1CN(C)CC1CC1	19	77*	2
COc1ccc(S(=O)(=O)Nc2ccc3c(c2)C(=O)N([C@H](C)CO)C[C@H](C)[C@@H](CN(C)Cc2ccc(Cl)c(Cl)c2)OCCCC[C@H](C)O3)cc1	·	·	0
O=C(CCCCC(=O)N/N=C/c1ccccc1[N+](=O)[O-])NO	14	12	-1
Cc1ccc(S(=O)(=O)Nc2cccc3c2O[C@H](CN(C)Cc2ccc(C(=O)Nc4ccccc4N)cc2)[C@@H](C)CN([C@H](C)CO)C3=O)cc1	·	·	2
Cc1noc(C)c1S(=O)(=O)Nc1ccc2c(c1)CC(=O)N([C@H](C)CO)C[C@H](C)[C@H](CN(C)Cc1ccc(Cl)c(Cl)c1)O2	-10	53	1
